Reference: ChEMBL document CHEMBL1126595, “Studies directed toward the design of orally active renin inhibitors. 2. Development of the efficacious, bioavailable renin inhibitor (2S)-2-benzyl-3- [[(1-methylpiperazin-4-yl)sulfonyl]propionyl]-3-thiazol-4-yl-L-alanine amide of (2S,3R,4S)-2-amino-1-cyclohexyl-3,4-dihydroxy-6-methylheptane …” (J Med Chem, 1993)
Values after ≈ are worked out from the molar mass of the structure shown.

How the values were obtained:
[1] = Integrated area under the plasma drug level-time curve was determined in systemic circulation after intraduodenal dose of 10 mg/kg in ferret; assay type: ADME, organism-based, Mustela putorius furo; parameters: dose 10 mg/kg, route intraduodenal
Outline: (§1)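 Intraduodenal 10 mg/kg to anesthetized rats or ferrets. Compound dissolved in ethanol with 110 mol % HCl, then diluted in aqueous hydroxypropyl methylcellulose to 25% ethanol (10 mg/mL). Plasma sampled id rat 15, 30, 60, 120 min; id ferret 5, 15, 30, 60, 120, 180 min. Drug measured by renin inhibition assay or HPLC. AUC in ng h/mL. Bioavailability is relative to iv 1.0 mg/kg (rat) or 0.3 mg/kg (ferret).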

[2] = Integrated area under the plasma drug level-time curve was determined in systemic circulation after intraduodenal dose of 10 mg/kg in rat; assay type: ADME, organism-based; parameters: dose 10 mg/kg, route intraduodenal; outline: as §1
[3] = Peak concentration was determined in systemic circulation after intraduodenal dose of 10 mg/kg in ferret; assay type: ADME, organism-based, Mustela putorius furo; parameters: dose 10 mg/kg, route intraduodenal; settings: in vivo, read-out: Activity; outline: as §1
[4] = Peak concentration was determined in systemic circulation after intraduodenal dose of 10 mg/kg in rat; assay type: ADME, organism-based; parameters: dose 10 mg/kg, route intraduodenal; settings: in vivo, read-out: Activity; outline: as §1
[5] = Bioavailability in ferret (dose 10 mg/kg i.d.); assay type: ADME, organism-based, Mustela putorius furo; settings: in vivo; outline: as §1
[6] = Bioavailability in rat (dose 10 mg/kg i.d.); assay type: ADME, organism-based; settings: in vivo; outline: as §1
[7] = Bioavailability in the portal circulation after 10 minutes was determined after intraduodenal dose of 10 mg/kg in rat by HPLC method; assay type: ADME, organism-based; settings: plasma (portal circulation), read-out: Plasma level
Outline: (§2)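 Screening model in anesthetized rats given 10 mg/kg intraduodenally. Formulation was ethanol stock with 110 mol % HCl, diluted with aqueous hydroxypropyl methylcellulose to 25% ethanol. Systemic and portal blood drawn at 10 and 30 min in the same animals. Drug level (ng/mL) measured by HPLC or renin inhibition assay. Mean ± SEM, n = 3 unless noted.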

[8] = Bioavailability in the portal circulation after 30 minutes was determined after intraduodenal dose of 10 mg/kg in rat by HPLC method; assay type: ADME, organism-based; settings: plasma (portal circulation), read-out: Plasma level; outline: as §2
[9] = Bioavailability in the systemic circulation after 10 minutes was determined after intraduodenal dose of 10 mg/kg in rat by HPLC method; assay type: ADME, organism-based; settings: plasma (systemic circulation), read-out: Plasma level; outline: as §2
[10] = Bioavailability in the systemic circulation after 30 minutes was determined after intraduodenal dose of 10 mg/kg in rat by HPLC method; assay type: ADME, organism-based; settings: plasma (systemic circulation), read-out: Plasma level; outline: as §2
[11] = Partition coefficient in the octanol/water phase at pH 7.4; assay type: physicochemical
Outline: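 log P measured by octanol/water partition at pH 7.4.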

Renin = biological target: T1, Renin (Homo sapiens, UniProt P00797); test: Inhibitory concentration against human plasma renin at pH 7.4; assay type: cell-free
T1 sequence (P00797 whole entry): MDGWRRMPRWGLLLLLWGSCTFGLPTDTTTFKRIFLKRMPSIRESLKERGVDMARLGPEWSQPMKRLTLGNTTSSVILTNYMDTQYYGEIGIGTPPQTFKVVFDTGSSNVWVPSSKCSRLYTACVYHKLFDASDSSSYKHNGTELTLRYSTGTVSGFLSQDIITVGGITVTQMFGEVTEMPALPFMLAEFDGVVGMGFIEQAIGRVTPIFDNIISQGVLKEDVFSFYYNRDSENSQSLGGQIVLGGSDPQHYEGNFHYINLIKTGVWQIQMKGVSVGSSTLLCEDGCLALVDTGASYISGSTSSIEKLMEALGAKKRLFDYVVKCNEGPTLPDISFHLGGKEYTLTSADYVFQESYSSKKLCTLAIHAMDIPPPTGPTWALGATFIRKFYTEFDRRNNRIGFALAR

[12] = Solubility at pH 7.4; assay type: physicochemical; settings: buffer
[13] = Bioavailability in the portal circulation after 30 minutes was determined after intraduodenal dose of 10 mg/kg in rat by renin inhibition assay; assay type: ADME, organism-based; settings: plasma (portal circulation), read-out: Plasma level; outline: as §2
[14] = Bioavailability in the portal circulation after 10 minutes was determined after intraduodenal dose of 10 mg/kg in rat by renin inhibition assay; assay type: ADME, organism-based; settings: plasma (portal circulation), read-out: Plasma level; outline: as §2
[15] = Bioavailability in the systemic circulation after 10 minutes was determined after intraduodenal dose of 10 mg/kg in rat by renin inhibition assay; assay type: ADME, organism-based; settings: plasma (systemic circulation), read-out: Plasma level; outline: as §2
[16] = Bioavailability in the systemic circulation after 30 minutes was determined after intraduodenal dose of 10 mg/kg in rat by renin inhibition assay; assay type: ADME, organism-based; settings: plasma (systemic circulation), read-out: Plasma level; outline: as §2
[17] = Integrated area under the plasma drug level-time curve was determined in portal circulation after intraduodenal dose of 10 mg/kg in monkey; assay type: ADME, organism-based; parameters: dose 10 mg/kg, route intraduodenal; settings: simiiformes
Outline: (§3)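 Anesthetized, salt-depleted cynomolgus monkeys dosed intraduodenally at 10 mg/kg in HCl salt/ethanol–hydroxypropyl methylcellulose vehicle (25% ethanol). Systemic and portal plasma drug levels measured by renin inhibition assay. AUC in ng h/mL. Bioavailability compared against an iv dose of 0.3 mg/kg or 1.0 mg/kg, the latter taken from earlier work. Mean ± SEM.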

[18] = Integrated area under the plasma drug level-time curve was determined in systemic circulation after intraduodenal dose of 10 mg/kg in monkey; assay type: ADME, organism-based; parameters: dose 10 mg/kg, route intraduodenal; settings: simiiformes; outline: as §3
[19] = Bioavailability was determined after intraduodenal dose of 10 mg/kg in monkey (compared to 1 mg/kg intravenous dose); assay type: ADME, organism-based; settings: simiiformes, in vivo, read-out: Bioavailabiility; outline: as §3
[20] = Hypotension peak is percentage change from predose baseline pressure observed after intraduodenal dose of 10 mg/kg in monkey; assay type: ADME, organism-based; parameters: dose 10 mg/kg, route intraduodenal; settings: simiiformes, in vivo, other
Outline: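 Anesthetized, salt-depleted cynomolgus monkeys given 10 mg/kg intraduodenally. Mean arterial pressure followed for up to 5 h. Peak fall expressed as % change from predose baseline. Difference from baseline significant if P < 0.05. Mean ± SEM.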

[21] = Peak concentration was determined in portal circulation after intraduodenal dose of 10 mg/kg in monkey; assay type: ADME, organism-based; parameters: dose 10 mg/kg, route intraduodenal; settings: simiiformes, in vivo, read-out: Activity; outline: as §3
[22] = Peak concentration was determined in systemic circulation after intraduodenal dose of 10 mg/kg in monkey; assay type: ADME, organism-based; parameters: dose 10 mg/kg, route intraduodenal; settings: simiiformes, in vivo, read-out: Activity; outline: as §3
[23] = Bioavailability in the systemic circulation after 10 minutes was determined after intraduodenal dose of 15 mg/kg in rat by renin inhibition assay; assay type: ADME, organism-based; settings: plasma (systemic circulation), read-out: Plasma level

Compound | concentration at 10 min [7] [ng/mL] | concentration at 0.5 h [8] [ng/mL] | concentration at 10 min [9] [ng/mL] | concentration at 0.5 h [10] [ng/mL] | logD [11] | IC50 (Renin) [nM] | solubility [12] [µg/mL] | concentration at 0.5 h [16] [ng/mL] | further results
CC(C)C[C@H](O)[C@H](O)[C@H](CC1CCCCC1)NC(=O)[C@H](Cc1cscn1)NC(=O)[C@H](Cc1ccccc1)CS(=O)(=O)C1CN(C)C1 | 1800 | 1900 | 510 | 550 | 3.89 | 3.9 |  |  | AUC [1]: 2000 ng·h/mL; AUC [2]: 1300 ng·h/mL; Cmax [3]: 790 ng/mL; Cmax [4]: 850 ng/mL; bioavailability [5]: 80%; bioavailability [6]: 80%
CC(C)C[C@H](O)[C@H](O)[C@H](CC1CCCCC1)NC(=O)[C@H](Cc1cscn1)NC(=O)[C@@H](CC(=O)N(C)CCn1ccnc1)Cc1ccccc1 | 400 | 810 | 57 | 190 | 4.01 | 1.3 | 120 (≈ 173 µM) |  | 
CC(C)C[C@H](O)[C@H](O)[C@H](CC1CCCCC1)NC(=O)[C@H](Cc1cscn1)NC(=O)[C@@H](CC(=O)N(C)CCN(C)C)Cc1ccccc1 |  |  |  |  | 3.11 | 9.4 |  | 450 | concentration at 0.5 h [13]: 780 ng/mL; concentration at 10 min [14]: 1600 ng/mL; concentration at 10 min [15]: 600 ng/mL
COCCOCOCCN(C)C(=O)C[C@@H](Cc1ccccc1)C(=O)N[C@@H](Cc1cscn1)C(=O)N[C@@H](CC1CCCCC1)[C@@H](O)[C@@H](O)CC(C)C |  |  |  |  | > 4.6 | 1.6 | 180 (≈ 246 µM) | 570 | concentration at 0.5 h [13]: 3100 ng/mL; concentration at 10 min [14]: 3100 ng/mL; concentration at 10 min [15]: 300 ng/mL
CC(C)C[C@H](O)[C@H](O)[C@H](CC1CCCCC1)NC(=O)[C@H](Cc1cscn1)NC(=O)[C@@H](CC(=O)N(C)CCN1CCOCC1)Cc1ccccc1 |  |  |  |  | 4.15 | 4.1 |  | 570 | AUC [1]: 1200 ng·h/mL; Cmax [3]: 860 ng/mL; bioavailability [5]: 85%
COCCOCOCCN(C)C(=O)C[C@@H](Cc1ccccc1)C(=O)N[C@@H](Cc1c[nH]cn1)C(=O)N[C@@H](CC1CCCCC1)[C@@H](O)[C@@H](O)CC(C)C | 1900 | 370 | 68 | 50 |  | 0.8 | 180 (≈ 251 µM) |  | 
CC(C)C[C@H](O)[C@H](O)[C@H](CC1CCCCC1)NC(=O)[C@H](Cc1cscn1)NC(=O)[C@@H](CC(=O)NCCc1ccccn1)Cc1ccccc1 |  |  |  |  |  | 37 |  |  | 
CC(C)C[C@H](O)[C@H](O)[C@H](CC1CCCCC1)NC(=O)[C@H](Cc1cscn1)NC(=O)[C@H](Cc1ccccc1)CS(=O)(=O)C(C)(C)C |  |  |  |  | > 4.2 |  |  | 29 | concentration at 0.5 h [13]: 500 ng/mL; concentration at 10 min [14]: 830 ng/mL; concentration at 10 min [15]: 22 ng/mL
CC(C)C[C@H](O)[C@H](O)[C@H](CC1CCCCC1)NC(=O)[C@H](Cc1cscn1)NC(=O)[C@@H](CC(=O)N(C)CCc1c[nH]c2ccccc12)Cc1ccccc1 |  |  |  |  |  | 33 |  |  | 
CC(C)C[C@H](O)[C@H](O)[C@H](CC1CCCCC1)NC(=O)[C@H](Cn1cccn1)NC(=O)[C@@H](CC(=O)N(C)CCc1ccccn1)Cc1ccccc1 | 2200 | 4500 | 220 | 300 | > 4.2 | 1.6 | 14 (≈ 20.3 µM) |  | AUC [1]: 870 ng·h/mL; AUC [2]: 760 ng·h/mL; Cmax [3]: 400 ng/mL; Cmax [4]: 460 ng/mL; bioavailability [5]: 35%; bioavailability [6]: 20%
CC(C)C[C@H](O)[C@H](O)[C@H](CC1CCCCC1)NC(=O)[C@H](Cc1cscn1)NC(=O)[C@H](Cc1ccccc1)CS(=O)(=O)N(C)CCc1ccccn1 |  |  |  |  | > 4.5 | 1.8 |  |  | 
CC(C)C[C@H](O)[C@H](O)[C@H](CC1CCCCC1)NC(=O)[C@H](Cc1cscn1)NC(=O)[C@@H](CC(=O)N(C)CCn1cccn1)Cc1ccccc1 | 1900 | 2300 | 140 | 230 | > 4.2 | 0.72 | 44 (≈ 63.3 µM) |  | 
COCCN(C)C(=O)C[C@@H](Cc1ccccc1)C(=O)N[C@@H](Cc1cscn1)C(=O)N[C@@H](CC1CCCCC1)[C@@H](O)[C@@H](O)CC(C)C | 930 | 600 | 33 | 33 |  | 4.1 |  |  | 
CC(C)C[C@H](O)[C@H](O)[C@H](CC1CCCCC1)NC(=O)[C@H](Cc1cscn1)NC(=O)[C@@H](CC(=O)N(C)CCN1CCN(C)CC1)Cc1ccccc1 |  |  |  |  | 3.58 | 8.5 |  | 74 | concentration at 0.5 h [13]: 590 ng/mL; concentration at 10 min [14]: 580 ng/mL; concentration at 10 min [15]: 80 ng/mL
CC(C)C[C@H](O)[C@H](O)[C@H](CC1CCCCC1)NC(=O)[C@H](Cn1ccnc1)NC(=O)[C@@H](CC(=O)N(C)CCc1ccccn1)Cc1ccccc1 |  |  |  |  |  | 14 |  |  | 
CC(C)C[C@H](O)[C@H](O)[C@H](CC1CCCCC1)NC(=O)[C@H](Cc1cscn1)NC(=O)[C@@H](CC(=O)N(C)CCc1ccncc1)Cc1ccccc1 |  |  |  | 190 | > 4.2 | 3 | 12 (≈ 17 µM) |  | 
CC(C)C[C@H](O)[C@H](O)[C@H](CC1CCCCC1)NC(=O)[C@H](Cc1cscn1)NC(=O)[C@H](Cc1ccccc1)CS(=O)(=O)N1CCN(C)CC1 [ZANKIREN] |  |  |  |  | 4.57 |  |  | 440 | AUC [17]: 3800 ng·h/mL; AUC [1]: 1500 ng·h/mL; AUC [18]: 340 ng·h/mL; AUC [2]: 620 ng·h/mL; bioavailability [19]: 5.1%; Change [20]: 37%; Cmax [21]: 2400 ng/mL; Cmax [3]: 940 ng/mL; Cmax [22]: 130 ng/mL; Cmax [4]: 470 ng/mL; bioavailability [5]: 82%; bioavailability [6]: 23%; concentration at 10 min [23]: 280 ng/mL
